Calls of active or inactive are those of the source. The rule behind the calls is not given here.

Assay [1] deals with Mus musculus. The assay is described as follows: Ex vivo antitumor activity against patient derived VFN-M1 cells xenografted NSG mouse assessed as increase in cleaved caspase 9 expression at 10 mg/kg, iv measured after 24 hrs by immunoblotting analysis. In kind it is functional, organism-based. The essentials:
(§1)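 Female NSG mice, 8-12 weeks old, implanted s.c. with lymphoma cells. Once tumors were palpable, mice received a single tail-vein i.v. dose (5 or 10 mg/kg) of compound dissolved in PBS. Mice were euthanized 24 h later. Tumors were excised, filtered through 45 µm nylon mesh and lysed, then proteins were analysed by immunoblotting.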

Another assay deals with CDK7/Cyclin H/MNAT1 (Homo sapiens, UniProt P50613). As to the kind of experiment: Inhibition of recombinant human N-terminal GST-His6-fused CDK7 (M1 to F346 residues)/N-terminal His-tagged cyclin H (M1 to L323 residues)/N-terminal His6-tagged MAT1 (M1 to S306 residues) expressed in baculovirus infected Sf9 insect cells using (YSPTSPS)2KK as substrate measured in presence of [gamma-33P]ATP. The gist of the method:
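CDK/cyclin complexes tested in triplicate at minimum; IC50 values reported from those replicate determinations.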

Assay [2] can be described thus: Antiproliferative activity against human Mino cells assessed as growth inhibition measured after 72 hrs by calcein AM dye-based fluorescence assay. Type of assay: functional, cell-based. The gist of the method: (§2)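 Cells exposed in triplicate to six concentrations for 72 h; calcein AM added for 1 h, live-cell fluorescence read at 485/538 nm (ex/em). GI50 taken from dose-response curves.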

The species named for assay [3] is Homo sapiens. The assay is described as follows: Induction of apoptosis in human Mino cells assessed as caspase 7 activation at 12.5 nM after 2 to 24 hrs by immunoblotting analysis. Type of assay: functional, cell-based. The gist of the method: (§3)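 Lymphoma cell lines were cultured as the providers instruct and exposed to compound at several doses or for several times. Lysates were run on SDS-PAGE and blotted to nitrocellulose. Blots were blocked, incubated overnight with primary antibodies diluted in PBS with 5% milk and 0.1% Tween 20, then with peroxidase-conjugated secondaries, and detected by chemiluminescence on a CCD camera.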
(In general: Immunoblotting shows a protein as a band on a membrane.)

The species named for assay [4] is Homo sapiens. The assay is described as follows: Induction of apoptosis in human UPF1H cells assessed as reduction in XIAP expression at 12.5 to 100 nM after 24 hrs by immunoblot analysis. In kind it is functional, cell-based. The gist of the method: as §3
The subject of assay [5] is Mus musculus. The assay is described as follows: Ex vivo antitumor activity against human Mino cells xenografted NSG mouse decrease in phosphorylation of RNA polymerase 2 C-terminal domain at Ser 5 residue at 5 to 10 mg/kg, iv measured after 24 hrs by immunoblotting analysis. Type of assay: functional, organism-based. The gist of the method: as §1
For orientation: Xenograft models place foreign cells or tissue in a host animal.

In assay [6] the test system is Mus musculus. The assay is described as follows: Ex vivo antitumor activity against human UPF1H cells xenografted NSG mouse decrease in phosphorylation of Rb at 780 residue at 5 to 10 mg/kg, iv measured after 24 hrs by immunoblotting analysis. Type of assay: functional, organism-based. The essentials:
as §1

The subject of assay [7] is Mus musculus. As to the kind of experiment: Ex vivo antitumor activity against human Mino cells xenografted NSG mouse decrease in phosphorylation of Rb at 780 residue at 5 to 10 mg/kg, iv measured after 24 hrs by immunoblotting analysis. In kind it is functional, organism-based. The gist of the method:
as §1

The subject of assay [8] is Homo sapiens. The assay is described as follows: Antitumor activity against human HBL2 cells xenografted in NSG mouse assessed as inhibition of tumor growth at 10 mg/kg, iv administered daily measured every day during compound dosing by caliper method.
Assay [9] relates to Mus musculus. The assay is described as follows: Ex vivo antitumor activity against human UPF1H cells xenografted NSG mouse assessed as down regulation of MCL1 expression at 5 to 10 mg/kg, iv measured after 24 hrs by immunoblotting analysis. In kind it is functional, organism-based. The gist of the method: as §1
The next assay deals with U2932. As to the kind of experiment: Antiproliferative activity against human U2932 cells assessed as growth inhibition measured after 72 hrs by calcein AM dye-based fluorescence assay. Type of assay: functional, cell-based. The following applies: U2932, 72 h. The essentials:
as §2

A further assay has as its system Raji. As to the kind of experiment: Antiproliferative activity against human Raji cells assessed as growth inhibition measured after 72 hrs by calcein AM dye-based fluorescence assay. Type of assay: functional, cell-based. The gist of the method: as §2
The species entered for assay [10] is Homo sapiens. As to the kind of experiment: Induction of apoptosis in human UPF1H cells assessed as activation of caspase-7 at 12.5 to 100 nM after 24 hrs by immunoblot analysis. Type of assay: functional, cell-based. The essentials:
as §3

For assay [11], the system named is Mus musculus. As to the kind of experiment: Ex vivo antitumor activity against human UPF1H cells xenografted NSG mouse assessed as down regulation of XIAP expression at 5 to 10 mg/kg, iv measured after 24 hrs by immunoblotting analysis. In kind it is functional, organism-based. The gist of the method:
as §1

Assay [12] is filed under the species Homo sapiens. The assay is described as follows: Induction of apoptosis in human Mino cells assessed as caspase 7 activation at 1.5 to 12.5 nM after 24 hrs by immunoblotting analysis. In kind it is functional, cell-based. The essentials: as §3
Assay [13] is filed under the species Homo sapiens. As to the kind of experiment: Induction of apoptosis in human Mino cells assessed as caspase 3 activation at 12.5 nM after 2 to 24 hrs by immunoblotting analysis. In kind it is functional, cell-based. The gist of the method:
as §3

Assay [14] is described as follows: Antiproliferative activity against human RIVA cells assessed as growth inhibition measured after 72 hrs by calcein AM dye-based fluorescence assay. Type of assay: functional, cell-based. The gist of the method: as §2
In the next assay the test system is THP-1. As to the kind of experiment: Antiproliferative activity against human THP1 cells assessed as growth inhibition measured after 72 hrs by calcein AM dye-based fluorescence assay. The following applies: THP-1, 72 h. Type of assay: functional, cell-based. The essentials:
as §2

A further assay relates to Maver1. As to the kind of experiment: Induction of apoptosis in human Maver1 cells assessed as activation of caspase-7 at 1.5 to 12.5 nM after 24 hrs by immunoblot analysis. Type of assay: functional, cell-based. The essentials: as §3

CDK7/Cyclin H/MNAT1, sequence (P51946 whole entry, the tested form may be a part): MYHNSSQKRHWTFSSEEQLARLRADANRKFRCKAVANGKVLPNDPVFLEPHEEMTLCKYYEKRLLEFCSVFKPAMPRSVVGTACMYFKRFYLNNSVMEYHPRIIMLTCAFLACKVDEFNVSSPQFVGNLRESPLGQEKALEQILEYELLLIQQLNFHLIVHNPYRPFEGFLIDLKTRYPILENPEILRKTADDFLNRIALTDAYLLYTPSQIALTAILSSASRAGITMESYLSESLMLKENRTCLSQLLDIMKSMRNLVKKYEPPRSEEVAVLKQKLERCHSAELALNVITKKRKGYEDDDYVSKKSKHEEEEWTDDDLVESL
CDK7/Cyclin H/MNAT1, sequence (P50613 whole entry, the tested form may be a part): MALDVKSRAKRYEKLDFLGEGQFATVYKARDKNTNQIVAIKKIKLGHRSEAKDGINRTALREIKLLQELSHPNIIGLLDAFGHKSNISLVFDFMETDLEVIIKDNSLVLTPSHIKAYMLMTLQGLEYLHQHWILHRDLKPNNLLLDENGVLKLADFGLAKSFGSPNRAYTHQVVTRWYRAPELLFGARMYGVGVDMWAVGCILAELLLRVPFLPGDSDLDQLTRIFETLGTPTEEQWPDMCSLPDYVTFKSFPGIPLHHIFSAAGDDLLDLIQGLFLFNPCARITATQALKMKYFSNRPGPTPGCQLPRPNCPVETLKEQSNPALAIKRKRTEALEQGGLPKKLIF
CDK7/Cyclin H/MNAT1, sequence (P51948 whole entry, further chain, the tested form may be a part): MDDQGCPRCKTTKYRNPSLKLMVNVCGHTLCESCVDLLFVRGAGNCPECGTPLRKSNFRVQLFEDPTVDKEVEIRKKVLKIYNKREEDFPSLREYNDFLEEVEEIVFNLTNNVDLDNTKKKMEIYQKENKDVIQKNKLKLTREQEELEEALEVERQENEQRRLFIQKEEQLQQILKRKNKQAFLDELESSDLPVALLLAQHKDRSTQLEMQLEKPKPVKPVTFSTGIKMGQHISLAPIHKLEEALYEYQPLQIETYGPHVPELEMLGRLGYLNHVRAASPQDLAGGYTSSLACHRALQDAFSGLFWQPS

On to `CC(C)c1n[nH]c2c(NCc3ccc(-c4ccccn4)cc3)nc(SCCN)nc12`, for which the outcome with Mus musculus [1], in the assay listed under Homo sapiens [3], in the assay filed under Homo sapiens [4], in the assay with Mus musculus [5], in the assay on Mus musculus [6] and with Mus musculus [7] was Active. For the same compound, the outcome in the assay on Mus musculus [9], in the assay listed under Homo sapiens [10], with Mus musculus [11], in the assay listed under Homo sapiens [12], in the assay filed under Homo sapiens [13] and with Maver1 was Active. For the same compound, the IC50 was 124 nM on CDK7/Cyclin H/MNAT1; 16 nM in assay [2]; 30 nM in the assay with U2932; 38 nM with Raji; 11 nM in assay [14]; 19 nM in the assay on THP-1. The GI50 in assay [2] was 16 nM; with U2932, 30 nM; in the assay on Raji it was 38 nM; in [14] it was 11 nM; in the assay with THP-1, 19 nM. Also, the TGI entry in the assay with Homo sapiens [8] was “Active”.

As a reminder, the IC50 is the midpoint of a concentration-inhibition curve. Broadly, the GI50 is the concentration that inhibits growth by half.

The values are drawn from ChEMBL document CHEMBL4385606, “3,5,7-Substituted Pyrazolo[4,3- d]pyrimidine Inhibitors of Cyclin-Dependent Kinases and Their Evaluation in Lymphoma Models” (J Med Chem, 2019).
